Assay outcomes deposited in PubChem by The Scripps Research Institute Molecular Screening Center.
Only some compounds are listed: those with a hit (about 2.9% of all), similar ones and a draw of the others.
CHO-K1 Ca ag = M1 agonist counterscreen hit in parental CHO-K1 cells | activation, % at 3 µM | Fluo-8 calcium fluorescence; scaled to maximal ATP response, vehicle zero | actives 0.48% (n = 360,000); in the data active means activation above about 15%;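 further: untransfected CHO-K1 host cells lacking M1 receptor as counterscreen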
CHO-K1 Ca PAM = M1 PAM counterscreen hit in parental CHO-K1 cells. ATP EC20, Fluo-8 calcium fluorescence; 0% at ATP EC20, 100% at ATP max. activation, % at 3 µM. actives 0.02% (n = 360,000). AID 602247;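 active means activation above the run cutoff, the mean activation of all test compounds plus 3 SD, cut at about 40% in these data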;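 further: peak over basal fluorescence ratio in a 140 s read after ATP addition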
OX1R antag-1 = antagonists of human orexin 1 receptor. O43613. CHO/OX1R cells, Fluo-8 calcium fluorescence, orexin A. inhibition, % at 5 µM. actives 0.43% (n = 330,000). AID 434989;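 active means inhibition above its plate's threshold, mean inhibition of all tested compounds on the plate plus 3 SD, cut at about 37% in these data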;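 further: 0% = orexin A challenge wells and 100% = SB-334867-A antagonist wells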
Target sequence (O43613 whole entry, looked up): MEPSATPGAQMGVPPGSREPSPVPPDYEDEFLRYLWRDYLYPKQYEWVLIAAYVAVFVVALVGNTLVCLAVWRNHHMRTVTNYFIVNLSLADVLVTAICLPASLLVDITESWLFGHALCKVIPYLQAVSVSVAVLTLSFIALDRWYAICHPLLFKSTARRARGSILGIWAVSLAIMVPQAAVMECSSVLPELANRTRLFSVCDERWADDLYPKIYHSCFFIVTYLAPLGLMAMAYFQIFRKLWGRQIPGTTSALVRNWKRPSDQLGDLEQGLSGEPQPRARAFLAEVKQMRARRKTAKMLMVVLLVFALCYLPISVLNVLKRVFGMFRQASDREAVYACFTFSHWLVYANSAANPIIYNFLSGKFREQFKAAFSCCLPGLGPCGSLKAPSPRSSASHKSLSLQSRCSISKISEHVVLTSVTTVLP
CHO-K1 Ca antag = counter-screen for M1 antagonists: effect in parental CHO-K1 cells; inhibition, % at 3 µM; actives 0.6% (n = 360,000); ATP-induced calcium, Fluo-8 fluorescence; AID 602250;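 active means inhibition above a per-plate cutoff, the plate's mean sample inhibition plus 3 SD, cut at about 24% in these data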;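 further: 0% = DMSO plus EC80 ATP and 100% = DMSO alone without ATP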
CHO parental Ca = signal in parental CHO cells, OX1R antagonist counter-screen. parental CHO-K1, ATP-induced calcium, Fluo-8 fluorescence. actives 0.63% (n = 330,000). inhibition, % at 5.6 µM. AID 463079;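 active means inhibition above that plate's mean sample inhibition plus 3 SD, cut at about 26% in these data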;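 further: 0% = ATP-challenged DMSO wells and 100% = DMSO wells without ATP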
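Assay system: untransfected parental CHO cell line. Also added: ATP agonist challenge. Dosing: one dose, 5.6 µM nominal. Measured by: Fluo-8 fluorescence. Read-out: % inhibition. Benchmarks: ATP wells versus no-ATP DMSO wells. Repeats: no replicates.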
OX1R antag-2 = antagonists of human orexin 1 receptor (OX1R) | inhibition, % at 6.6 µM | OX1R-expressing cells, FRET antagonist read-out | actives 1.8% (n = 330,000); in the data active means inhibition mostly above about 38%, no sharp cut-off; inactive means mostly below about 40%;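 further: 0% = agonist challenge alone and 100% = reference antagonist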
OX1R HTRF confirm = confirmation of human orexin 1 receptor antagonists, HTRF format; inhibition, % at 6.6 µM; shares compounds with OX1R antag-2; OX1R-expressing cells, HTRF antagonist assay; actives 49% (n = 1,800); AID 492964; in the data active means inhibition above about 55%;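 further: CHO cells expressing OX1R stimulated with orexin A at about EC80; 0% = agonist challenge alone and 100% = reference antagonist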
CHO-K1 HTRF cnt = counter-screen for OX1R antagonists: effect in parental CHO-K1 cells | shares compounds with OX1R antag-2 | HTRF counterscreen | inhibition, % at 6.6 µM | actives 48% (n = 1,800); in the data active means inhibition above about 17%;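 further: 0% = agonist challenge with vehicle and 100% = vehicle alone without agonist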
* = called active by the depositor; nt = not tested or not shown.

SMILES	CHO-K1 Ca ag	CHO-K1 Ca PAM	OX1R antag-1	CHO-K1 Ca antag	CHO parental Ca	OX1R antag-2	OX1R HTRF confirm	CHO-K1 HTRF cnt
CCCCC1=CC2=CC(=O)C(C)(OC(=O)c3ccc(Cl)nc3)C(=O)C2=CO1 (stereo not drawn)	nt	nt	-3	nt	-8	14	nt	nt
Cc1ccccc1N=C1c2cc([N+](=O)[O-])ccc2-c2ncccc21	0	-6	-9	16	-9	160*	36	42*
Cc1ccc(NC(=O)c2ccncc2)cc1[N+](=O)[O-]	0	22	-1	-9	-17	105*	32	32*
COc1ccc(OC)c(NC(=O)CSc2nnc3ccc(-c4ccccn4)nn23)c1	0	-22	-9	-3	-5	18	nt	nt
N#Cc1cc([N+](=O)[O-])cnc1N(CCO)CCO	0	5	-13	-4	-2	82*	34	22*
O=c1c(O)c(-c2ccccc2)oc2ccccc12	1	26	nt	-1	nt	nt	nt	nt
COc1ccc(OCC(O)CNC(C)c2ccccc2)cc1 (stereo not drawn)	3	21	-18	-9	-23	4	nt	nt
Cc1ccc(CN=c2c([N+](=O)[O-])nn(-c3ccc4c(c3)OCCO4)n2O)cc1	2	11	-40	-18	-18	35	nt	nt
COc1ccc(C(=O)Nc2ccc3ccccc3n2)cc1OC	2	0	-2	-7	-17	77*	78*	1
COc1ccc(N2CCN(CCCNC(=O)C(=O)c3c[nH]c4ccccc34)CC2)cc1	2	-2	-25	-5	-18	32	nt	nt
CC1CCN(S(=O)(=O)CCNC(=O)c2ccccc2)CC1	1	-3	-12	8	-8	89*	9	2
O=C(c1ccc([N+](=O)[O-])s1)N1CCN(c2ccc(C(F)(F)F)cn2)CC1	8	-1	6	7	17	99*	29	19*
CCc1ccc(NC(=O)[C@H](NC(=O)[C@@H]2Cc3ccccc3CN2)c2ccccc2)cc1	4	26	-1	-14	-28	2	nt	nt
O=C1OCc2cccc([N+](=O)[O-])c21	0	7	5	-5	3	79*	31	33*
COc1cccc(NC(=O)Cn2nnc(C(=O)Nc3cc(Cl)ccc3OC)c2N)c1	2	10	-4	-10	4	10	nt	nt
CC(C)Oc1ccc(C(=O)NC(Cc2c[nH]c3ccccc23)C(=O)NN)cc1 (stereo not drawn)	0	-5	-2	-1	-17	14	nt	nt
C=CCC[C@@H](Cc1ccc(F)cc1)C(=O)OC[C@@H](Cc1c[nH]c2ccccc12)NC(=O)[C@@H](CC=C)CC(=O)NCCO	1	6	-27	-9	-21	7	nt	nt
COc1cc(CN2CCN(C(=O)c3ccc(-c4ccccc4)cc3)CC2)cc(OC)c1OC	4	7	-23	-2	-1	4	nt	nt
Cc1nn(-c2ccccc2)c2c1CC(=O)Nc1ccccc1-2	-1	-1	nt	9	nt	nt	nt	nt
Cc1ccc(Cn2cc(CN3CC(N(C)C)CS3(=O)=O)nn2)cc1 (stereo not drawn)	1	10	nt	-17	nt	nt	nt	nt
C=CCOn1c(=O)c(-c2ccc(OC)cc2)[n+]([O-])c2ccccc21	0	2	-2	3	-1	98*	33	48*
CCOc1ccc(NC(=O)CNS(=O)(=O)c2c(C)cc(C)cc2C)cc1	0	-24	-3	10	-29	82*	62*	0
Cn1c(O)c(N=NC(=O)c2ccccc2O)c2ccccc21	2	-14	-13	11	-10	121*	91*	29*
Cc1cccc(C)c1OCC(=O)Nc1ncn[nH]1	1	18	7	-10	-1	7	nt	nt
CC(C)(C)n1cnnc1Sc1ncccc1[N+](=O)[O-]	0	-13	-9	9	-6	85*	32	29*
CCCN1CCN(c2ccc([N+](=O)[O-])cc2C#N)CC1	0	-15	-19	-3	-13	83*	39	46*
